Measurements reported in ChEMBL document CHEMBL4311956, “A Qualified Success: Discovery of a New Series of ATAD2 Bromodomain Inhibitors with a Novel Binding Mode Using High-Throughput Screening and Hit Qualification” (J Med Chem, 2019).
pIC50: −log10 of the molar value.

Key:
Homo sapiens [1] = organism: Homo sapiens; test: Selectivity ratio, ratio of inhibition of CECR2 (unknown origin) to Displacement of biotinylated H4 peptide from ATAD2B bromodomain (unknown origin) by TR-FRET assay
Homo sapiens [2] = organism: Homo sapiens; test: Selectivity ratio, ratio of inhibition of TAF1 BD2 (unknown origin) to Displacement of biotinylated H4 peptide from ATAD2B bromodomain (unknown origin) by TR-FRET assay
[3] = target: Bromodomain-containing protein 1 (Homo sapiens, UniProt O95696); test: Inhibition of BRPF2 (unknown origin) by TR-FRET assay
[4] = target: Bromodomain-containing protein 4 (Homo sapiens, UniProt O60885, Y97A); test: Displacement of Alexa Fluor 647 labelled ligand from His6-tagged BRD4 BD2 (1 to 477 residues)/BD1 Y97A mutant (unknown origin) after 30 mins by TR-FRET assay
In short: (§1)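 BET selectivity by TR-FRET fluoroligand displacement. Uses tandem BET bromodomain constructs carrying a mutation in the non-assayed bromodomain.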

[5] = target: Bromodomain-containing protein 9 (Homo sapiens, UniProt Q9H8M2); test: Inhibition of BRD9 (unknown origin) by TR-FRET assay
[6] = target: ATPase family AAA domain-containing protein 2B (Homo sapiens, UniProt Q9ULI0); test: Displacement of biotinylated H4 peptide from ATAD2B bromodomain (unknown origin) by TR-FRET assay
Homo sapiens [7] = organism: Homo sapiens; test: (§2) Selectivity ratio, ratio of inhibition of TAF1 BD2 (unknown origin) to displacement of SGRG-K(Ac)-GG-K(Ac)-GLG-K(Ac)-GGAKRHRKV-biotin) from His6/FLAG-tagged TEV fused ATAD2 bromodomain (981 to 1121 residues) expressed in Escherichia coli BL21(DE3) cells
[8] = target: Bromodomain-containing protein 4 (Homo sapiens, UniProt O60885, Y390A); test: Displacement of Alexa Fluor 647 labelled ligand from His6-tagged BRD4 BD1 (1 to 477 residues)/BD2 Y390A mutant (unknown origin) after 30 mins by TR-FRET assay; in short: as §1
CREB-binding protein = CREB-binding protein (Homo sapiens, UniProt Q92793); test: Inhibition of CREBBP (unknown origin) by TR-FRET assay
Homo sapiens [9] = organism: Homo sapiens; test: Selectivity ratio, ratio of inhibition of BRPF3 (unknown origin) to Displacement of biotinylated H4 peptide from ATAD2B bromodomain (unknown origin) by TR-FRET assay
Peregrin = Peregrin (Homo sapiens, UniProt P55201); test: Inhibition of BRPF1 (unknown origin) by TR-FRET assay
Homo sapiens [10] = organism: Homo sapiens; test: Selectivity ratio, ratio of inhibition of CECR2 (unknown origin) to displacement of SGRG-K(Ac)-GG-K(Ac)-GLG-K(Ac)-GGAKRHRKV-biotin) from His6/FLAG-tagged TEV fused ATAD2 bromodomain (981 to 1121 residues) expressed in Escherichia coli BL21(DE3) cells
[11] = target: Bromodomain-containing protein 2 (Homo sapiens, UniProt P25440, Y386A); test: Displacement of Alexa Fluor 647 labelled ligand from His6-tagged BRD2 BD1 (1 to 473 residues)/BD2 Y386A mutant (unknown origin) after 30 mins by TR-FRET assay; in short: as §1
[12] = target: Transcription initiation factor TFIID subunit 1 (Homo sapiens, UniProt P21675); test: Inhibition of TAF1 BD2 (unknown origin) by TR-FRET assay
Homo sapiens [13] = organism: Homo sapiens; test: as §2, with “displacement” for “inhibition”, “Alexa Fluor 647 labelled ligand from His6-tagged BRD4” for “TAF1”, “BD2 (1 to 477 residues)/BD1 Y97A mutant” for “BD2”
[14] = target: Bromodomain-containing protein 7 (Homo sapiens, UniProt Q9NPI1); test: Inhibition of BRD7 (unknown origin) by TR-FRET assay
Homo sapiens [15] = organism: Homo sapiens; test: Selectivity ratio, ratio of inhibition of BRPF3 (unknown origin) to displacement of SGRG-K(Ac)-GG-K(Ac)-GLG-K(Ac)-GGAKRHRKV-biotin) from His6/FLAG-tagged TEV fused ATAD2 bromodomain (981 to 1121 residues) expressed in Escherichia coli BL21(DE3) cells
[16] = target: Bromodomain and PHD finger-containing protein 3 (Homo sapiens, UniProt Q9ULD4); test: Inhibition of BRPF3 (unknown origin) by TR-FRET assay
[17] = target: Nucleosome-remodeling factor subunit BPTF (Homo sapiens, UniProt Q12830); test: Inhibition of BPTF (unknown origin) by TR-FRET assay
[18] = target: Bromodomain-containing protein 2 (Homo sapiens, UniProt P25440, Y113A); test: Displacement of Alexa Fluor 647 labelled ligand from His6-tagged BRD2 BD2 (1 to 473 residues)/BD1 Y113A mutant (unknown origin) after 30 mins by TR-FRET assay; in short: as §1
[19] = target: Chromatin remodeling regulator CECR2 (Homo sapiens, UniProt Q9BXF3); test: Inhibition of CECR2 (unknown origin) by TR-FRET assay
[20] = target: Bromodomain-containing protein 3 (Homo sapiens, UniProt Q15059, Y348A); test: Displacement of Alexa Fluor 647 labelled ligand from His6-tagged BRD3 BD1(1 to 435 residues)/BD2 Y348A mutant (unknown origin) after 30 mins by TR-FRET assay; in short: as §1
[21] = target: Bromodomain testis-specific protein (Homo sapiens, UniProt Q58F21, Y309A); test: Displacement of Alexa Fluor 647 labelled ligand from His6/FLAG-tagged TEV fused BRDT BD1(1 to 397 residues)/BD2 Y309A mutant (unknown origin) after 30 mins by TR-FRET assay; in short: as §1

Bromodomain-containing protein 2 (Homo sapiens, UniProt P25440, Y386A), sequence (P25440 whole entry Y386A, the tested form may be a part): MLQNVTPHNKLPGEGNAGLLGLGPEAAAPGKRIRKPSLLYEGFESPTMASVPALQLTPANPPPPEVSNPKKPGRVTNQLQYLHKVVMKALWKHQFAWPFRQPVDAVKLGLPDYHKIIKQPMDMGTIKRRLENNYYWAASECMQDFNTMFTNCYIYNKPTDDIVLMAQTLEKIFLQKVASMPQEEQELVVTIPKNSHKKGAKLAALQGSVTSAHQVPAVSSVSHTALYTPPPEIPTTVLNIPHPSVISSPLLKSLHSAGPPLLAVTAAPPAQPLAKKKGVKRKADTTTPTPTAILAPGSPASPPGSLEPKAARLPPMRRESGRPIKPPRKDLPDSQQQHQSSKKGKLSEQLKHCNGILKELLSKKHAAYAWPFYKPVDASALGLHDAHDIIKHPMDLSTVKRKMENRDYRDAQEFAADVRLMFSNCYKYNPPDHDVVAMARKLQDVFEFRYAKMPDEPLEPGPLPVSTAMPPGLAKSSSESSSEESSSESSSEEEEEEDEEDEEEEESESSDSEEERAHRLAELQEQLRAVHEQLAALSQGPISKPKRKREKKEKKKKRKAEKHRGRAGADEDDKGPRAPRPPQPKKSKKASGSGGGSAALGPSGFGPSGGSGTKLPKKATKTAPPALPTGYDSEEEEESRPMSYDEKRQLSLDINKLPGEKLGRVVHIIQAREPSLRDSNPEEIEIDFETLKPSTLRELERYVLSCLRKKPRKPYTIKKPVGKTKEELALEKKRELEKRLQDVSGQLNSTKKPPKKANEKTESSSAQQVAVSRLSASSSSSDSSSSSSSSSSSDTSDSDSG
CREB-binding protein, sequence (Q92793 whole entry): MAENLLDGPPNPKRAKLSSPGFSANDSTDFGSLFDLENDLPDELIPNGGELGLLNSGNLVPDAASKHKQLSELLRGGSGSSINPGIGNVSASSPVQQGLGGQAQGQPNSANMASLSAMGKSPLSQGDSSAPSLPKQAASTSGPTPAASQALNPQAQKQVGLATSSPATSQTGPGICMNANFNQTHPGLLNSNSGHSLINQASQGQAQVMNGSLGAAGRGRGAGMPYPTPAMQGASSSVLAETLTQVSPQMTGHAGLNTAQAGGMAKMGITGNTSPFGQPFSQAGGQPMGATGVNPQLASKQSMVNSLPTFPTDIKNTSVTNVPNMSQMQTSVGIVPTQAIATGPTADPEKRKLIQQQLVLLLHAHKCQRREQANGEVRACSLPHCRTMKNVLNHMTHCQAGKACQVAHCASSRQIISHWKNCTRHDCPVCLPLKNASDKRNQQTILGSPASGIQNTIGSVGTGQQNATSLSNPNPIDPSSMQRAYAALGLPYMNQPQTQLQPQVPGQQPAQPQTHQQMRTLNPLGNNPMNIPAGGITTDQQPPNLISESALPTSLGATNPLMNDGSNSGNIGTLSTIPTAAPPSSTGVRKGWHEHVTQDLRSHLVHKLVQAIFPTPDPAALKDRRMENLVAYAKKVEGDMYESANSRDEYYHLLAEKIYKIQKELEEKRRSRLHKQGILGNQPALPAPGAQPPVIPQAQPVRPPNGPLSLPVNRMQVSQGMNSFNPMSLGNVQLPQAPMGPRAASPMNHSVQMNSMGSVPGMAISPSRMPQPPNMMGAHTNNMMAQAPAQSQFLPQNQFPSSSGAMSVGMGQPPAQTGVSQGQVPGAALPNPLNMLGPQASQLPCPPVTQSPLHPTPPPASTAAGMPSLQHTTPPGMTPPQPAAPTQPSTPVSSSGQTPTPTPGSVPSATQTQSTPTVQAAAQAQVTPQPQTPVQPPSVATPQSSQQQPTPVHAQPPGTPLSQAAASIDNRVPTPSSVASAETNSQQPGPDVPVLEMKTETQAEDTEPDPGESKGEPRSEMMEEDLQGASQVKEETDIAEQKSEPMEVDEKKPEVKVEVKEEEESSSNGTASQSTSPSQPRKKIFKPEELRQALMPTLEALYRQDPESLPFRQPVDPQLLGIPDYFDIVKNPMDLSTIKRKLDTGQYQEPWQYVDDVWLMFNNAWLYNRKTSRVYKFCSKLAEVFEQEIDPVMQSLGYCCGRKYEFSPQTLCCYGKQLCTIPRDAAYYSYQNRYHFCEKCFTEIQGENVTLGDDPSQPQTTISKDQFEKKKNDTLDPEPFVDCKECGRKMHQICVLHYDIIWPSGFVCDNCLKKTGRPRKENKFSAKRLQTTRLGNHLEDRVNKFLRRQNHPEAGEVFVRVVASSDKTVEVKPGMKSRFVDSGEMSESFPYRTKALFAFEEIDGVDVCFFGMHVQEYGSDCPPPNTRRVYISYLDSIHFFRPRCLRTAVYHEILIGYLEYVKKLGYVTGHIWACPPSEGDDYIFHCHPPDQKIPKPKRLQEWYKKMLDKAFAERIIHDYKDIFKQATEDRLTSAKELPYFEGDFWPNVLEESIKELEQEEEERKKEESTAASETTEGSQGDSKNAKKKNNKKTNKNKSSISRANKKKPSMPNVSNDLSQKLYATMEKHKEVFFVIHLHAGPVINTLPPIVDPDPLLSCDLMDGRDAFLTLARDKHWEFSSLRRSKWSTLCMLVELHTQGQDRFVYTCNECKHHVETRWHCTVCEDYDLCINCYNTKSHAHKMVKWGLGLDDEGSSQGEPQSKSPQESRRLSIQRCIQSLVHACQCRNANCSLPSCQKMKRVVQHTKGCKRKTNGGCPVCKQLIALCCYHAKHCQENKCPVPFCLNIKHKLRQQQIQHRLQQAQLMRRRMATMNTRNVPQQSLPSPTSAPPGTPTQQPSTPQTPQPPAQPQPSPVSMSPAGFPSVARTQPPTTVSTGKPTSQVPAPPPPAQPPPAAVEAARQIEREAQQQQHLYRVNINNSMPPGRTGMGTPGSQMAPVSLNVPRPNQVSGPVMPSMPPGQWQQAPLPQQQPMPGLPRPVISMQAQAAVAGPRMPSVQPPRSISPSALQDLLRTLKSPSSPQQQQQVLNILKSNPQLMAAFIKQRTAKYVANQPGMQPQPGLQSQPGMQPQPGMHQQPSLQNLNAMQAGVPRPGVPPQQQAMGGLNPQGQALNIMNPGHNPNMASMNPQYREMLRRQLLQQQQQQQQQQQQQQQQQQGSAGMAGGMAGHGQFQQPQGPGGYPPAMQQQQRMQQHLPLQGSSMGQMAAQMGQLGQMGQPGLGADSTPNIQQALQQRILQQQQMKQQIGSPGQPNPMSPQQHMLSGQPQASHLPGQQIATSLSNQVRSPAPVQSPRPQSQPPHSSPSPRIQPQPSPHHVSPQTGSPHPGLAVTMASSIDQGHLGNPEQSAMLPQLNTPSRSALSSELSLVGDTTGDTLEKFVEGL
ATPase family AAA domain-containing protein 2B, sequence (Q9ULI0 whole entry, the tested form may be a part): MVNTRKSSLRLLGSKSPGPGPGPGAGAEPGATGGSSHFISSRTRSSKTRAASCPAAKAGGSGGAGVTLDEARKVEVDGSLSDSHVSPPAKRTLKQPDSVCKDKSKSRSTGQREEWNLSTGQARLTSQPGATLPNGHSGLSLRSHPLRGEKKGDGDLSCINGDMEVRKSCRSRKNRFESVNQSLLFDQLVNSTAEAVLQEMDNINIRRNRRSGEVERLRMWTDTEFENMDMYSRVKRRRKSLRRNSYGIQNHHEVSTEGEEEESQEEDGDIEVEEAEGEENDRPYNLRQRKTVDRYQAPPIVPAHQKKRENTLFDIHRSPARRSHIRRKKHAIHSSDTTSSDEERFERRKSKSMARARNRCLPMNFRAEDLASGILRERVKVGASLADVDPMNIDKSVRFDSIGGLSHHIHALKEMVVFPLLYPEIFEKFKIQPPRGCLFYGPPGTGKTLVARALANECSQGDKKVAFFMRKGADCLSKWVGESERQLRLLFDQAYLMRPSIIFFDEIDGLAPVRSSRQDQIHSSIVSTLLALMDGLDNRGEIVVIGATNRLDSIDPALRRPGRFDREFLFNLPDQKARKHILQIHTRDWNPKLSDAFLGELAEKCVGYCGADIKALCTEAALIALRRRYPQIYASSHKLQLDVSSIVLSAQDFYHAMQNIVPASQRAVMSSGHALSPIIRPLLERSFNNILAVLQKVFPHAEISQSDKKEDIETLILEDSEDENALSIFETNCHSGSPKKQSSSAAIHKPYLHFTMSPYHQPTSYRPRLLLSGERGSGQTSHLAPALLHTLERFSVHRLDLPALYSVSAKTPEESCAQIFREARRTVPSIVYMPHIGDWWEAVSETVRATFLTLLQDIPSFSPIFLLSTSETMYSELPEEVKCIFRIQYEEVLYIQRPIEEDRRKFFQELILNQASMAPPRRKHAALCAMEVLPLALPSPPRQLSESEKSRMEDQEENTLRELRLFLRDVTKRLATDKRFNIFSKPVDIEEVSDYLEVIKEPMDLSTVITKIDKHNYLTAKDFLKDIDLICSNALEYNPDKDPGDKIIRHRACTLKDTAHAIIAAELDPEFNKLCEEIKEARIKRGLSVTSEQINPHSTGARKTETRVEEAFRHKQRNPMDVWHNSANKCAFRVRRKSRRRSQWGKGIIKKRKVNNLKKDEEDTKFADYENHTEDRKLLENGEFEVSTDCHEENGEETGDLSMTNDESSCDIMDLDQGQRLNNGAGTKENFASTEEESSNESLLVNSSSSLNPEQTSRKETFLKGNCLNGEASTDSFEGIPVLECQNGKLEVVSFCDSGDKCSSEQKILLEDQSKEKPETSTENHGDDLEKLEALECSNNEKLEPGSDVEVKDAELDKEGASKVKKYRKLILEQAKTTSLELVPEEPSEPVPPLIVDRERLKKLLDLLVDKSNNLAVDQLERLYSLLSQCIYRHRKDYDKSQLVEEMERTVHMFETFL

Selectivity ratio (Homo sapiens [1]): > 10
Selectivity ratio (Homo sapiens [2]): > 10
pIC50 [3]: 4.90
pIC50 [4]: 4.70
pIC50 [5]: < 4.30
pIC50 [6]: 6.30
pIC50 [8]: 4.30
pIC50 (CREB-binding protein): < 4.00
Selectivity ratio (Homo sapiens [9]): > 10
pIC50 (Peregrin): < 4.00
pIC50 [11]: < 4.30
pIC50 [12]: 5.40
Selectivity ratio (Homo sapiens [13]): 60
pIC50 [14]: 4.20
pIC50 [16]: 5.00
pIC50 [17]: 4.20
pIC50 [18]: 4.70
pIC50 [19]: 5.60
pIC50 [20]: < 4.30
pIC50 [21]: 4.60
SMILES: CC1(C2CC2)NC(=O)N(CC(=O)Nc2ccc(Br)c(S(=O)(=O)N3CCCCC3)c2)C1=O (racemic)
Selectivity ratio (Homo sapiens [7]): > 10
Selectivity ratio (Homo sapiens [10]): > 10
Selectivity ratio (Homo sapiens [15]): > 10
